Sampled rows, rich in hits. Any-hit rate of the full collection: about 1.6%.
proCasp3 act – activators of human procaspase-3 | 330,000 compounds, 0.11% hits | activation, % at 8.5 µM | recombinant procaspase-3 D3A, Ac-DEVD-pNA absorbance 405 nm;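 active means activation above the mean of all tested compounds plus 3 SD, cut at about 21% in these data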;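 further: 0% = DMSO alone and 100% = DMSO wells spiked with extra 5 µM PC-3 D3A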
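assay system = Procaspase-3 D3A mutant | signal = absorbance at 405 nm, 0 and 120 min | times = 1 h preincubation plus 2 h reaction at 25 °C | repeats = single replicate | read-out = % activation between DMSO and enzyme-spiked controls | medium = Zinc-free HEPES saline buffer with Triton X-100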
procasp7 counter – counter-screen for procaspase-3 activators: activators of human procaspase-7; activation, % at 8.5 µM; recombinant procaspase-7, Ac-DEVD-pNA absorbance 405 nm; D23A/D198A/D206A triple mutant, cannot self-cleave; scale: DMSO 0, 5 µM enzyme 100; 330,000 compounds, 0.093% hits;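 active means percent activation above the screen-wide mean plus 3 SD, cut at about 25% in these data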
Target sequence (P55210 whole entry D23A/D198A/D206A): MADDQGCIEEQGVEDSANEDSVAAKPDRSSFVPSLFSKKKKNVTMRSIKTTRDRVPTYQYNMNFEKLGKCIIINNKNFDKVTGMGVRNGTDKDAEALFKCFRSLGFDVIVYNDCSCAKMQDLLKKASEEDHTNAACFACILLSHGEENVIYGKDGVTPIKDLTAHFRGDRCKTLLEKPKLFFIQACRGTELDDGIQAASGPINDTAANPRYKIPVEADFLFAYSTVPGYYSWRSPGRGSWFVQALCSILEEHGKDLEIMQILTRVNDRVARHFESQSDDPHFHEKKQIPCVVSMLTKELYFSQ
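Assay system: Uncleavable procaspase-7 mutant enzyme / Input: 2 µM procaspase-7 mutant as dispensed / Dosing: single nominal 8.5 µM compound dose, 0.8% DMSO final / Timing: 1 h enzyme–compound preincubation and 2 h substrate reaction, both 25 °C / Detection: p-Nitroaniline absorbance at 405 nm, read at 0 and 120 min / Replication: singlicate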
Neddyl block – blocks human cullin neddylation. TR-FRET cullin neddylation, biochemical. calls only at 25 µM. 360,000 compounds, 0.58% hits. AID 651699; in the data active means inhibition above about 36%
KLK7 zymogen act – activates the human kallikrein-7 zymogen. AID 652039. 370,000 compounds, 0.9% hits. purified proKLK7, EDANS-DABCYL substrate fluorescence; 100% is mature enzyme control, 0% vehicle. P49862. activation, % at 7 µM;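 active means activation above the mean of all tested compounds plus 3 SD, computed per campaign excluding outliers beyond control limits, cut at about 13% in these data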
Target sequence (P49862 whole entry, looked up): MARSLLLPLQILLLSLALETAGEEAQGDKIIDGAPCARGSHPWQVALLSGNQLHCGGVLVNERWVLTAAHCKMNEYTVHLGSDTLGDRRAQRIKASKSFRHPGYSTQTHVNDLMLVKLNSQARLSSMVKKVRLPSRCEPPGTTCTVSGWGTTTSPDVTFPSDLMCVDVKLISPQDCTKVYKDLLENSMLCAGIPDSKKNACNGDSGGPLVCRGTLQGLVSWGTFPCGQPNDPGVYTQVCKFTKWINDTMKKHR
Neddyl inh conf – confirmation of human cullin neddylation inhibitors | shares compounds with Neddyl block | calls only at 25 µM | TR-FRET cullin neddylation biochemical assay | AID 652217 | 1,800 compounds, 13% hits; in the data active means inhibition above about 40%;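 further: neddylation substrate is the cullin 1 ring ligase complex with SKP2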
* marks the source's active call; other numbers are inactive results; i = inactive; · = not tested or not shown; + = active, no number.

SMILES	proCasp3 act	procasp7 counter	Neddyl block	KLK7 zymogen act	Neddyl inh conf
N#CC(C#N)=Cc1cn(-c2ncc(C(F)(F)F)cc2Cl)c2ccccc12	10	4	+	0	i
O=S(=O)(c1cccs1)N1CN(Cc2ccccc2)c2nc3ccccc3nc21	-2	1	+	0	i
O=C1N(CCCO)CCC12CCCCC2	·	·	·	0	·
O=C(N/N=C/c1sc(N2CCOCC2)nc1-c1ccccc1)c1ccccc1O	7	-11	+	-3	i
CCCS(=O)(=O)c1c(S(=O)(=O)CCC)c2cnccn2c1C(=O)c1ccc(OC)cc1	-8	-2	i	0	·
O=C(Nc1ccccc1)c1cn2ccccc2n1	1	3	i	0	·
Cc1nnc(SCc2cc(=O)oc3cc(O)ccc23)n1Cc1ccccc1	6	-2	+	-1	i
CN(C)c1nc(OCc2ccccc2)c2ncc(=O)[nH]c2n1	3	4	+	-1	·
CCOc1ccccc1C(=O)Nc1cc2c(cc1N1CCCC1)n(CC)c(=O)n2CC	-6	2	+	0	i
COc1ccc(C(=O)OC(C)CN2CCOCC2)cc1OC (stereo not given)	9	2	+	0	i
COc1ccc(CCNc2oc(-c3ccco3)nc2C#N)cc1	1	3	+	1	+
CN(C)C(=O)COC(=O)/C=C/c1cn(-c2ccccc2)nc1-c1cccs1	-3	1	+	-9	·
Cc1csc2ncc(C(=O)NCc3ccco3)c(=O)n12	0	0	+	-3	i
S=c1[nH]nc(-c2ccccc2)n1CC1CCCO1 (stereo not given)	-3	-1	i	0	·
CC(CCc1ccccc1)NC(=O)/C=C/c1ccccc1 (stereo not given)	0	-7	i	0	·
COc1cccc(-c2ccc(CC[C@H]3O[C@H]4CC[C@H](CO)O[C@H]4C[C@H]3NS(C)(=O)=O)cc2)c1	·	·	·	1	·
Cn1c(=O)[nH]c(=O)c2c1nc(N1CCCCC1)n2C/C=N/NC(=O)c1cc(Br)ccc1O	6	6	+	0	·
Cc1cccn2c(=O)c3cc(C(=O)NCC(C)C)sc3nc12	2	6	·	0	·
O=C(O)c1cccc(CN2C(=O)SC(Nc3ccccc3)C2=O)c1 (stereo not given)	-14	-10	i	0	·
COC(=O)[C@]12C[C@H](CC(=O)NCc3ccc(OC)c(OC)c3)C(=O)N(CCC3=CCCCC3)C1=C[C@H](C(C)C)O[C@@H]2C1CC1	·	·	·	0	·
CCN(CC)c1ccc(/C=N/n2nnnc2N)c(O)c1	-7	-1	+	-4	+
O=C1NC(c2cccs2)Nc2sc3c(c21)CCCC3 (stereo not given)	-4	-11	+	-6	i
COC(=O)N1Cc2ccnnc2CC1c1ccccc1-c1ccc(OC)cc1 (stereo not given)	·	·	·	0	·
Cc1cccc(C(=O)Oc2ccc(/C=N/NC(=O)c3ccncc3)cc2)c1	-5	6	+	0	i
CCCOc1cccc(C2C(C(=O)c3cc4ccccc4o3)=C(O)C(=O)N2c2cc(C)on2)c1 (stereo not given)	-8	-15	+	1	i
SMILES	proCasp3 act	procasp7 counter	Neddyl block	KLK7 zymogen act	Neddyl inh conf
C=CCN1[C@H](Cc2ccccc2)COc2cc(N3CCSCC3)ccc2S1(=O)=O	·	·	·	0	·
CCC(C)NC(=O)c1ccc2nc(-c3ccc(OC)c(OC)c3)c(-c3ccc(OC)c(OC)c3)nc2c1 (stereo not given)	7	4	i	0	·
CCc1ccc2c(CN3CCc4ccccc43)cc(=O)oc2c1	0	4	i	0	·
O=C(c1cnn2c(C(F)F)cc(-c3ccccc3)nc12)N1CCOCC1	5	3	+	2	i
CCCOc1ccc(C(=O)NC(=S)N2CCN(c3cc4c(cc3F)c(=O)c(C(=O)O)cn4CC)CC2)cc1	-3	-3	+	0	i
COC(=O)[C@]12C[C@H](CC(=O)N3CCOCC3)C(=O)N(CCC3=CCCCC3)C1=C[C@H](C1CCCC1)O[C@@H]2C	·	·	·	0	·
CN(C)c1ccc(C2C=C(c3ccc(Cl)cc3OC(F)F)Nc3ncnn32)cc1 (stereo not given)	-43	-40	·	2	·
Cc1ccc(S(=O)(=O)CC(=O)c2cc(C)c(O)c(C)c2)cc1	1	11	i	0	·
O=C(NC(=S)NNC(=O)c1cnccn1)c1ccc(Cl)cc1	3	1	+	0	·
CCCCn1c(=O)cc(C)n(-c2ccccc2)c1=O	1	3	i	0	·
Cc1nn2c(C)nc3sc4c(c3c2nc1=O)CC(C)(C)OC4	3	5	+	1	i
Cc1nc(=S)c2ccccc2[nH]1	-1	-3	i	-1	·
O=C(N/N=C/c1ccc([N+](=O)[O-])cc1)c1[nH]ncc1Br	-5	5	i	-1	·
N#Cc1ccc(Cn2nnc(-c3ccc(N4CCOCC4)cc3)n2)cc1	·	·	·	0	·
CCc1nnc(NC(=O)c2ccc(-c3ccccc3Cl)o2)s1	2	9	+	0	·
COc1ccc(C(=O)NC(=S)NNC(=O)c2cnccn2)cc1	-2	-11	i	0	·
O=C(NCc1ccccc1)N1CCN(Cc2nc3ccccc3c(=O)[nH]2)CC1	·	·	·	0	·
COc1cccc(Nc2nc3ccccc3nc2NS(=O)(=O)c2ccc(NC(C)=O)cc2)c1	4	3	+	·	·
Cc1cc(C)cc(N(C(=O)c2snc(C(N)=O)c2N)C(C(=O)NCC2CCCO2)c2cccs2)c1 (stereo not given)	2	-1	+	-1	i
COc1cccc(CN2CCC2(C)C(=O)Nc2cccc3cccnc23)c1OC (stereo not given)	·	·	i	1	·
Nc1ncnc2c(C3OC(CO)C(O)C3O)c[nH]c12 (stereo not given)	·	·	i	0	·
O=c1c(-c2cccs2)nc2ccccc2n1C(CCc1ccccc1)c1nc2ccccc2[nH]1 (stereo not given)	·	·	i	-131	·
Cc1cc(C)c2oc(=O)cc(CN3CCCCC3)c2c1	3	2	i	0	·
COC(=O)c1sc(-c2ccc(C(C)(C)C)cc2)cc1NC(=O)c1ccccc1C(=O)O	2	6	+	0	·
Cc1cc(C)cc(NC(=O)CN(C)CC(=O)N(CC(C)C)c2c(N)n(CC(C)C)c(=O)[nH]c2=O)c1	-6	7	i	0	·
CCCc1c(C)c(C#N)c2nc3ccccc3n2c1NCCCN1CCOCC1	1	5	+	2	i
Cc1ccc(S(=O)(=O)NCC(=O)OCc2cc(=O)oc3c(C)c(C)ccc23)cc1C	7	4	i	0	·
CCOC(=O)C1CCCN(c2cc(C)nc3cc(-c4ccc(F)cc4)nn23)C1 (stereo not given)	0	4	+	-2	i

High-throughput results deposited in PubChem BioAssay by several laboratories.
